Data set [1] is described as follows: Inhibition of soybean 15-LOX using arachidonic acid or linoleic acid as substrate incubated for 10 mins by colorimetric lipoxygenase inhibitor screening assay kit method. More on the design: species or system Glycine max. An outline of the steps:
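Soybean 15-LOX in a colorimetric kit: enzyme plus compound (1.25–100 µM, in assay buffer), reaction started with arachidonic or linoleic acid substrate, shaken at least 10 min. Chromogen added to stop and develop, absorbance at 490–500 nm; IC50 determined, mean ± SD, n = 3.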

Data set [2] concerns PC-12. The data set can be described thus: Neuroprotection activity in rat PC12 cells assessed as reduction in 6-OHDA-induced cell damages at 10 uM preincubated for 3 hrs followed by H2O2 addition and measured after 24 hrs by MTT assay relative to control. The class given is functional, cell-based. The note with it: in the assay text read “6-OHDA addition” for “H2O2 addition”. An outline of the steps: (§1)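 PC12 cells plated at 2 × 10^5 cells mL−1 for 1 day, pretreated 3 h with compounds at 2.5, 5 or 10 µM, then 6-OHDA (final 250 µM) added for 24 h. Viability by MTT, absorbance 570 nm; untreated cells = 100%; mean ± SD, n = 3.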

Data set [3] in a line: Cytotoxicity against […] BV2 cells assessed as cell viability at 100 uM after 24 hrs by MTT assay. The class given is cell-based. The note with it: read-out: Activity. An outline of the steps: (§2)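 Cells kept in high-glucose DMEM with 10% FBS and 1% PS at 37 °C, 5% CO2. Plated 1 day, then compounds for 24 h; viability by MTT at 100 µM as ODtreated/ODcontrol × 100%, untreated = 100%. Mean ± SD, n = 3.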

Data set [4] can be described thus: Cytotoxicity against […] BV2 cells assessed as cell viability at 0.625 to 40 uM after 24 hrs by MTS assay. The format is cell-based. The note with it: read-out: Activity. The method, boiled down: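 Viability of BV2 cells read by MTS under the NO-assay conditions: 3 h compound (0.625–40 µM) pretreatment followed by LPS 100 ng mL−1 for 24 h.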
For data set [5], the system named is PC-12. Nature of the data set: Neuroprotection activity in rat PC12 cells assessed as reduction in 6-OHDA-induced cell damages at 2.5 uM preincubated for 3 hrs followed by H2O2 addition and measured after 24 hrs by MTT assay relative to control. The class given is functional, cell-based. The note with it: in the assay text read “6-OHDA addition” for “H2O2 addition”. An outline of the steps:
as §1

Data set [6] relates to PC-12. The data set can be described thus: Neuroprotection against H2O2-induced cell death in rat PC12 cells assessed as increase in cell viability at 5 uM preincubated for 3 hrs followed by H2O2 addition and measured after 3 hrs by MTS assay relative to CAPE. The format is functional. The method, boiled down: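 PC12 cells plated at 2 × 10^5 cells/mL for 1 day, pretreated with compound (2.5, 5, 10 µM) for 3 h, then H2O2 added (final 400 µM) for 3 h. Viability read by MTS at 490 nm, untreated cells = 100%. Mean ± SD, n = 3.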

A short description of data set [7]: Anti-neuroinflammatory activity in […] BV2 cells assessed as reduction in LPS-induced NO production preincubated for 3 hrs followed by LPS stimulation for 24 hrs by Griess assay. The format is functional, cell-based. The note with it: BV-2. The method, boiled down: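 BV2 microglia seeded 3 × 10^5 cells mL−1 for 1 day; compounds in medium added for 3 h, then LPS (final 100 ng mL−1) for a further 24 h. Supernatant mixed with Griess reagent, absorbance at 540 nm. Inhibition % from NO release of LPS-only, unstimulated and compound+LPS wells; IC50 reported; mean ± SD, n = 3.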

The nature of data set [8]: Cytotoxicity against rat PC12 cells assessed as cell viability at 100 uM after 24 hrs by MTT assay. The format is cell-based, PC-12. The note with it: read-out: Activity. An outline of the steps:
as §2

Data set [9] is described as follows: Antioxidant activity assessed as DPPH radical scavenging activity after 1 hr by […]. The format is functional. The method, boiled down: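 DPPH (0.2 mM) in ethanol mixed with sample, kept 1 h at room temperature, absorbance read at 517 nm. Scavenging % = [1−(Ac−Ab)/A0]×100, where Ab is the sample in ethanol without DPPH and A0 is the ethanol+DPPH control. EC50 reported; vitamin C used as reference antioxidant; mean ± SD, n = 3.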

The test system of data set [10] is PC-12. Nature of the data set: Neuroprotection activity in rat PC12 cells assessed as reduction in H2O2-induced cell death preincubated for 3 hrs followed by H2O2 addition and measured after 3 hrs by MTS assay. The format is functional, cell-based. An outline of the steps:
(§3)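 PC12 cells plated at 2 × 10^5 cells mL−1 for 1 day, pretreated 3 h with compounds, then H2O2 (final 400 µM) for 3 h. Viability by MTS at 490 nm relative to untreated cells (100%); single-concentration tests at 2.5, 5, 10 µM and IC50 values; mean ± SD, n = 3.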

The nature of data set [11]: Potency index, ratio of IC50 for CAPE to IC50 for test compound for anti-neuroinflammatory activity in […] BV2 cells. The class given is functional.
Data set [12] concerns PC-12. The data set can be described thus: Neuroprotection against H2O2-induced cell death in rat PC12 cells assessed as decrease in late apoptotic cells at 10 uM preincubated for 3 hrs followed by H2O2 addition and measured 3 hrs by Annexin V-FITC/propidium iodide staining based fluorescence microscopic method. The class given is functional. The method, boiled down: (§4)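 PC12 cells (1.5 × 10^5 cells mL−1, 35 mm dishes) plated 1 day, pretreated 3 h at 2.5 or 10 µM, then exposed to H2O2 (final 400 µM) for 3 h. Washed with ice-cold PBS, stained with Annexin V-FITC and PI in binding buffer for 5 min at 25 °C in the dark, and counted by fluorescence microscopy as early (AV+) or late (AV+PI+) apoptotic cells.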

For data set [13], the system named is PC-12. The data set can be described thus: Neuroprotection against H2O2-induced cell death in rat PC12 cells assessed as decrease in early apoptotic cells at 10 uM preincubated for 3 hrs followed by H2O2 addition and measured 3 hrs by Annexin V-FITC/propidium iodide staining based fluorescence microscopic method. The format is functional. An outline of the steps:
as §4

The test system of data set [14] is PC-12. The data set can be described thus: Neuroprotection against H2O2-induced cell death in rat PC12 cells assessed as decrease in apoptotic cells at 2.5 uM preincubated for 3 hrs followed by H2O2 addition and measured 3 hrs by Annexin V-FITC/propidium iodide staining based fluorescence microscopic method. The class given is functional. An outline of the steps:
as §4

Data set [15] relates to PC-12. Nature of the data set: Neuroprotection against H2O2-induced cell death in rat PC12 cells assessed as increase in cell viability at 2.5 to 5 uM preincubated for 3 hrs followed by H2O2 addition and measured after 3 hrs by MTS assay. The class given is functional, cell-based. The method, boiled down: as §3
Data set [16] can be described thus: Potency index, ratio of IC50 for (E)-4-(2-((3-phenylpropyl)sulfonyl)vinyl)benzene-1,2-diol to IC50 for test compound for anti-neuroinflammatory activity in […] BV2 cells. The format is functional.

Active and inactive are the calls of the source. No cut-off for these calls is given here.

`CC(Cc1ccc(O)c(O)c1)C(C)Cc1ccc(O)c(O)c1` (stereo unspecified) [NORDIHYDROGUAIARETIC ACID] returned an IC50 in [1] of 2.1 µM.
`CCCCCS(=O)(=O)/C=C/c1ccc(O)c(O)c1`: the result with PC-12 [2] and with PC-12 [5] was Active. Besides, the viability at 24 h, 100 µM worked out at 70.1% in data set [3] and 57.4% in data set [8]. Besides, in [4], the viability at 24 h, up to 40 µM was greater than 90%. For the same compound, in the data set with PC-12 [6], the Activity was found to be 30%. Further, the IC50 turned out to be 3.3 µM in data set [7] and 1.83 µM in the data set with PC-12 [10]. Moreover, the EC50 in data set [9] worked out at 8.1 µM.
`C=CCCCCCCCS(=O)(=O)/C=C/c1ccc(O)c(O)c1`: the result in the data set with PC-12 [2] and in the data set on PC-12 [5] was Active. For the same compound, the viability at 24 h, 100 µM in data set [3] was found to be 71.9%; in [8] it was 74.7%. Also, the viability at 24 h, up to 40 µM in data set [4] was greater than 90%. The Activity in the data set on PC-12 [6] is on record as 30%. Also, the IC50 turned out to be 8.3 µM in data set [7] and 1.9 µM with PC-12 [10]. Moreover, the EC50 in data set [9] came out at 6.9 µM.
In the case of `O=S(=O)(/C=C/c1ccc(O)c(O)c1)CCCC1CCCC1`, the outcome with PC-12 [2], with PC-12 [12], in the data set with PC-12 [13], in the data set with PC-12 [5], with PC-12 [14] and in the data set with PC-12 [15] was Active. Moreover, the “Ratio IC50” value in data set [11] is recorded as 4; in [16] it was 8. Moreover, the IC50 in data set [1] turned out to be 103 µM; in [7], 1.6 µM; in the data set on PC-12 [10], 1.28 µM. Also, the viability at 24 h, 100 µM in data set [3] turned out to be 72.4%; in data set [8] it was 70.5%. Moreover, in [4], the viability at 24 h, up to 40 µM is greater than 90%. Moreover, the Activity in the data set on PC-12 [6] stood at 30%. Moreover, the EC50 in [9] was 6.3 µM.
For `O=S(=O)(/C=C/c1ccc(O)c(O)c1)CCCC1CCCCC1`, the result with PC-12 [2] and in the data set with PC-12 [5] was Active. Further, the viability at 24 h, 100 µM in [3] was 77.7%; in data set [8] it was 91.3%. The viability at 24 h, up to 40 µM in data set [4] is greater than 90%. Moreover, the Activity with PC-12 [6] stood at 30%. For the same compound, the IC50 is 9.2 µM in data set [7] and 1 µM in the data set with PC-12 [10]. Further, the EC50 in [9] came out at 7.9 µM.
For `O=S(=O)(/C=C/c1ccc(O)c(O)c1)CC1CCCCC1`, the result in the data set on PC-12 [2] and in the data set on PC-12 [5] was Active. The viability at 24 h, 100 µM stood at 74.7% in [3] and 87% in data set [8]. Further, in data set [4], the viability at 24 h, up to 40 µM is greater than 90%. The Activity in the data set on PC-12 [6] was 30%. Also, the IC50 in [7] is 6.7 µM; with PC-12 [10], 1.85 µM. Besides, the EC50 in [9] amounted to 7.5 µM.
Turning to `CCCCCCS(=O)(=O)/C=C/c1ccc(O)c(O)c1`, the outcome in the data set with PC-12 [2] and in the data set with PC-12 [5] was Active. Moreover, the viability at 24 h, 100 µM in [3] turned out to be 56.2%; in [8] it was 63.7%. Further, in data set [4], the viability at 24 h, up to 40 µM is greater than 90%. The Activity with PC-12 [6] was 30%. Further, the IC50 in data set [7] came out at 3.8 µM; in the data set on PC-12 [10], 1.3 µM. Besides, the EC50 in data set [9] was found to be 7.3 µM.
With `O=S(=O)(/C=C/c1ccc(O)c(O)c1)CCCc1ccccc1`, the outcome with PC-12 [2], with PC-12 [12], in the data set on PC-12 [13] and in the data set on PC-12 [14] was Active. The IC50 worked out at 140 µM in data set [1], 13.4 µM in data set [7] and 1.86 µM with PC-12 [10]. The results for the viability at 24 h, 100 µM in data set [3] and in data set [8] were 72% and 86.1%, respectively. In addition, the viability at 24 h, up to 40 µM in data set [4] was greater than 90%. In addition, in data set [9], the EC50 was determined as 11.5 µM.
Turning to `C=CCCCCCCS(=O)(=O)/C=C/c1ccc(O)c(O)c1`, the result in the data set with PC-12 [2] and in the data set on PC-12 [5] was Active. Moreover, the figures for the viability at 24 h, 100 µM in data set [3] and in data set [8] were 73.4% and 66.9%, respectively. The viability at 24 h, up to 40 µM in data set [4] was greater than 90%. In addition, in the data set with PC-12 [6], the Activity is recorded as 30%. The IC50 in data set [7] turned out to be 8.7 µM; with PC-12 [10], 1.35 µM. For the same compound, the concentration giving a half-maximal response (EC50) in data set [9] is 6.4 µM.
As for `C=CCCCCCS(=O)(=O)/C=C/c1ccc(O)c(O)c1`, the result with PC-12 [2] and in the data set on PC-12 [5] was Active. For the same compound, the results for the viability at 24 h, 100 µM in data set [3] and in data set [8] were 58.9% and 67.5%, respectively. Besides, the viability at 24 h, up to 40 µM in data set [4] is greater than 90%. Also, the Activity in the data set with PC-12 [6] was found to be 30%. The IC50 in data set [7] stood at 11.2 µM; in the data set with PC-12 [10] it was 1.62 µM. In data set [9], the EC50 was 7.1 µM.

(Values after ChEMBL document CHEMBL4346690, “Structure-activity relationship studies of (E)-3,4-dihydroxystyryl alkyl sulfones as novel neuroprotective agents based on improved antioxidant, anti-inflammatory activities and BBB permeability” (Eur J Med Chem, 2019).)
